# Compound activity deposited in PubChem by several laboratories.
# The list is not random: actives were taken first. Their share in the collection is about 1.7%.
# SR-BI DiI inh: inhibitors of SR-BI mediated HDL lipid uptake, primary screen, ldlA[mSR-BI] cells, fluorescence, single point. Scavenger receptor class B member 1 (Mus musculus), Q61009. ldlA[mSR-BI] CHO cells, DiI-HDL uptake fluorescence, 3 h. inhibition, % at 12.5 µM. 320,000 compounds, 0.96% hits. AID 488896, 2010;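 active means mean replicate inhibition of at least 70% and a set share of replicates each scoring 70 or more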;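 further: 0% = median of neutral control wells and 100% = median of positive control wells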
# Vif imaging: HIV Vif self-association inhibitors, primary screen, imaging, HEK293T, single point | 340,000 compounds, 0.35% hits | HEK293T cells, Vif self-association by quenched fluorescence, 24 h | AID 602346, 2012 | inhibition, % at 7.49 µM; in the data active means inhibition above about 50%, passing the limit was not always enough
# CaV13 FRET inh: Primary screen for inhibitors of IQ motif and Ca2+-dependent inactivation inhibitor domain binding in CACNA1D, Förster resonance energy transfer in living cells, …. HEK cells, CFP/YFP FRET ICDI-IQ, plate reader, 10 min; percent FRET-ratio fall versus neutral wells. inhibition, % at 12.3 µM. 340,000 compounds, 0.098% hits;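 active means mean replicate inhibition of at least 30% and at least 1% of replicates passing that level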;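 further: 0% = median of the neutral control wells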
# V-ATPase pHluor: regulators of yeast V-ATPase proton pumping, primary screen, pHLuorin cytosolic pH fluorescence | response, % at 10 µM | S. cerevisiae | 350,000 compounds, 0.37% hits | AID 504577, 2011; in the data active means response mostly above about 7.3%, no sharp cut-off; inactive means mostly below about 5.4%; further: actives read high
# NTR1 ag: agonists of human NTR1, primary screen, imaging, U2OS cells, beta-arrestin-GFP, high content | NTR1-U2OS beta-arrestin-GFP spot imaging, agonist mode | activation, % at 20 µM | 330,000 compounds, 0.17% hits | AID 493036, 2011;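 active means activation at or above 40% of the spot to cytoplasm intensity ratio, with at least 20 cells analyzed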;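 further: 0% = DMSO without peptide and 100% = 100 nM NTR1 peptide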
# Target sequence (P30989 whole entry, looked up): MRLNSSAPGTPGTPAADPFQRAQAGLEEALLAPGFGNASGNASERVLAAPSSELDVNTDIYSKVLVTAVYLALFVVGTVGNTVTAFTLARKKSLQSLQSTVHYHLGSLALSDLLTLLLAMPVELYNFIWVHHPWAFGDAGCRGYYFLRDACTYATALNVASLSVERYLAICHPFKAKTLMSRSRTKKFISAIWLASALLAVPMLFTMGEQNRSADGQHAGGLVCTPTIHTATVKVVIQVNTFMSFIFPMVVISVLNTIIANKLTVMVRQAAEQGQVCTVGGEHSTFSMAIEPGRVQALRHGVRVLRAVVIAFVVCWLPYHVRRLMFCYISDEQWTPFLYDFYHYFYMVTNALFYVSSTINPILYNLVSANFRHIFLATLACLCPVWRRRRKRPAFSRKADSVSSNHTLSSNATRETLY
# SR-BI uptake up: activators of SR-BI mediated DiI-HDL uptake, primary screen, ldlA[mSR-BI] CHO cells, DiI fluorescence | 3 h; 100 = double the neutral-control signal | activation, % at 12.5 µM | 320,000 compounds, 0.096% hits | AID 504775, 2011;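 active means mean replicate activation of at least 60% and every replicate at or above 60%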;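 further: 0% = median plate neutral-control signal and 100% = twice that signal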
#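 Material – SR-BI-overexpressing, LDLR-lacking CHO cells · Medium – BSA-supplemented, HEPES-buffered Ham's F12, pH 7.4 · Doses – single concentration · Times – compound with DiI-HDL co-incubation, 3 h at 37 °C · Measured by – bottom-read fluorescence, 550/595 nm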
# VATPase regulator: yeast V-ATPase proton pumping modulators, confirmation, S. cerevisiae, pH-sensitive GFP, second cherry-pick; shares compounds with V-ATPase pHluor; S. cerevisiae pHLuorin cytosolic pH, V-ATPase proton transport; response, % at 10 µM; 980 compounds, 2% hits; in the data active means response above about 24%;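 further: plate controls were vehicle wells for no effect and positive control wells for full effect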
# Starred values were filed as active, the others as inactive; / = no result shown.
SMILES,SR-BI DiI inh,Vif imaging,CaV13 FRET inh,V-ATPase pHluor,NTR1 ag,SR-BI uptake up,VATPase regulator
O=C1CC(=O)OC(c2ccc([N+](=O)[O-])cc2)O1,/,-3,/,6,/,/,/
COCCN1CCN(C(=O)C2CCC(=O)N(CCc3cccc(F)c3)C2)CC1 (stereo not given),-30,-3,-5,7.4*,0,30,-7
COc1ccc(OC)c(-n2c(SCC(=O)NCc3ccco3)nnc2-c2c[nH]c3ccccc23)c1,-2,-1,-6,12*,-1,2,-2
CC1=C(C(=O)Nc2ccccc2)C(c2cccc([N+](=O)[O-])c2)Nc2nc3ccccc3n21 (stereo not given),18,11,-7,17*,6,-18,1
CCNC(=S)N/N=C/c1ccc(F)cc1,/,/,9,/,2,/,/
C[C@@H]1CN(c2ccc(N3CCN(C(=O)OC(C)(C)C)C[C@@H]3C)cc2C#N)CCN1Cc1ccccc1,/,/,-11,/,/,/,/
CCOc1ccc(/C=N/N2C(=O)C(CC(=O)Nc3ccc(F)cc3F)SC2=NC)cc1OC (stereo not given),17,3,-3,1,4,-17,/
CC(=O)c1c(C)[nH]c(C(=O)Nc2ccc(S(=O)(=O)N(C)C)cc2)c1C,-2,2,5,-2,3,2,/
CC1(C(=O)NS(=O)(=O)c2cccc(F)c2)CCN1C(=O)c1ccco1 (stereo not given),/,-5,-7,/,/,/,/
CCN1CCN(C(=O)c2cc(S(=O)(=O)Nc3ccc(S(C)(=O)=O)cc3)ccc2Cl)CC1,-12,-13,2,10*,-1,12,1
CCN1CCN(CCCNC(=O)Cn2nc(C)n3nc(-c4ccccc4)cc3c2=O)CC1,-9,-3,-8,19*,1,9,2
CCOc1ncccc1C(=O)Nc1nc(C(C)(C)C)cs1,18,-3,-5,9.4*,5,-18,0
COc1ccc(NC(=O)c2ccc(Cl)nc2)cc1S(=O)(=O)N1CCOCC1,53,-15,-4,0,-1,-53,/
COc1cccc(N2CCN(c3ncnc4c3[nH]c3ccccc34)CC2C)c1 (stereo not given),/,/,-5,/,1,/,/
CCOC(=O)C1CCCN(C(=O)c2ccncc2)CC1 (stereo not given),/,-7,-5,/,/,/,/
C(=C\c1nnc(-c2cccs2)o1)/c1ccccc1,4,0,-7,13*,2,-4,4
O=C(C1CCN(c2nc(-c3ccccc3)nc3c2CCC3)CC1)N1CCC(O)CC1,37,0,-9,11*,1,-37,-1
C=CCNCCOc1c(C)cc(C)cc1Cl,-22,1,-2,7.7*,-2,22,3
COC(=O)c1ccc(CNC(=O)c2ccc3c(c2)S(=O)(=O)N=C2CCCCCN23)cc1,-7,15,-2,11*,1,7,-1
O=C(CN1CCCCCC1)N/N=C/c1ccc2ccccc2c1,6,8,-1,-3,/,-6,/
Cc1c(-c2ccc(Br)cc2)nc2ccccn12,18,-1,-5,-1,4,-18,/
COCC1CCN(C(=O)C2CCN(c3nc(-c4ccccc4)nc4c3CCC4)CC2)C1 (stereo not given),32,/,-2,-4,0,-32,/
COc1cccc(CN2CCN(C(=O)c3ccc(-c4ccccc4)cc3)CC2)c1OC,9,0,1,-1,0,-9,/
CCN(CC)C(=N)/C(C#N)=N/Nc1ccc(C)cc1,0,-5,-5,0,0,0,/
COC(=O)COc1ccc(-c2ccc(F)cc2)cc1C=O,-11,8,-5,6.2*,10,11,20
Cc1ccc(OCc2cc(C(=O)NCC(C)(C)N3CCOCC3)no2)cc1C,34,/,-5,8.2*,2,/,-7
